Source: ChEMBL document CHEMBL1138520, “Molecular and conformational determinants of pituitary adenylate cyclase-activating polypeptide (PACAP) for activation of the PAC1 receptor” (J Med Chem, 2009)
Where a SMILES comes first, the peptide text is derived from it.

Experiments:
[1] = target: T1, Pituitary adenylate cyclase-activating polypeptide type I receptor (Homo sapiens, UniProt P41586); assay: Agonist activity at human recombinant PAC1 receptor expressed in CHO cells assessed as PACAP38-induced calcium mobilization by FLIPR assay; type: functional, cell-based
Outline: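 CHO cells stably expressing recombinant human PAC1, plated 24 h before assay, loaded with fluo-4 AM for 60 min at 37 °C in the dark, then rinsed into HBSS for 15 min at 37 °C. EC50 and efficacy came from nonlinear regression; 4-10 independent assays in duplicate.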
Target sequence in this assay (P41586 whole entry): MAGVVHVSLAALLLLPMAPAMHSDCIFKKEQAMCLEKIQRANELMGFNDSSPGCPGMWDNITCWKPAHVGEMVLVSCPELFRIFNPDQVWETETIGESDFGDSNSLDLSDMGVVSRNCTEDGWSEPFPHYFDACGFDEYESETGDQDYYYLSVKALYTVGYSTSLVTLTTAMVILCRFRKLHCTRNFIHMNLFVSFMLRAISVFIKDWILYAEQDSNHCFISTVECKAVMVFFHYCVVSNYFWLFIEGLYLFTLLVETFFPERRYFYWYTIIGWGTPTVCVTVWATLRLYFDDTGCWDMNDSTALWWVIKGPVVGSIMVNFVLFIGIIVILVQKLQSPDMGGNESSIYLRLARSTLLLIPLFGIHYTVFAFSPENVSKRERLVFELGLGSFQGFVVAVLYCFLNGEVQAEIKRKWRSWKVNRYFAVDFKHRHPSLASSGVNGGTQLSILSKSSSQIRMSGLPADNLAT

[2] = target: T1, Pituitary adenylate cyclase-activating polypeptide type I receptor; assay: Displacement of [125I]Ac-PACAP27 from human recombinant PAC1 receptor expressed in CHO cells by gamma- counter; type: cell-based
Target sequence in this assay (P41586 whole entry): as above

[3] = target: T1, Pituitary adenylate cyclase-activating polypeptide type I receptor; assay: Agonist activity at human recombinant PAC1 receptor expressed in CHO cells assessed as PACAP38-induced calcium mobilization by FLIPR assay relative to PACAP38; type: functional, cell-based
Outline: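 CHO cells stably expressing recombinant human PAC1, plated 24 h before assay, loaded with fluo-4 AM for 60 min at 37 °C in the dark, then rinsed into HBSS for 15 min at 37 °C. Peptide was added 18 s into a 150 s read (ex 480/em 525 nm), at final concentrations of 1 × 10-12 to 1 × 10^-5 M. Response was normalised to 1 × 10^-5 M PACAP38 on each plate. EC50 and efficacy came from nonlinear regression; 4-10 independent assays in duplicate.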
Target sequence in this assay (P41586 21-468 limits assumed): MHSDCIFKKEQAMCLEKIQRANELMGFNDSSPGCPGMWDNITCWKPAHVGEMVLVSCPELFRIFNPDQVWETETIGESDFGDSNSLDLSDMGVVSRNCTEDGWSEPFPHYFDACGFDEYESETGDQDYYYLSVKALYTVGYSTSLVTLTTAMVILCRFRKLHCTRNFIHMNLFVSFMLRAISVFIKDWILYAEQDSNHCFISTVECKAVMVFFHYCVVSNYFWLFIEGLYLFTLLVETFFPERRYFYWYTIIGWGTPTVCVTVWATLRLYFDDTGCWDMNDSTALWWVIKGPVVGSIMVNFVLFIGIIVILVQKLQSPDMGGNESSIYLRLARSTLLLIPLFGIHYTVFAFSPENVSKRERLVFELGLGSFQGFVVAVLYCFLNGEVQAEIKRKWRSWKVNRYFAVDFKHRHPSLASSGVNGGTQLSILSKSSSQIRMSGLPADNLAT

| SMILES | EC50 [1] [nM] | IC50 [2] [nM] | Emax [3] [%] |
| --- | --- | --- | --- |
| CC[C@H](C)[C@H](NC(=O)CNC(=O)[C@H](CC(=O)O)NC(=O)[C@H](CO)NC(=O)[C@@H](N)Cc1cnc[nH]1)C(=O)N[C@@H](Cc1ccccc1)C(=O)N[C@@H](C(=O)N[C@@H](CC(=O)O)C(=O)N[C@@H](CO)C(=O)N[C@@H](Cc1ccc(O)cc1)C(=O)N[C@@H](CO)C(=O)N[C@@H](CCCNC(=N)N)C(=O)N[C@@H](Cc1ccc(O)cc1)C(=O)N[C@@H](CCCNC(=N)N)C(=O)N[C@@H](CCCCN)C(=O)N[C@@H](CCC(N)=O)C(=O)N[C@@H](CCSC)C(=O)N[C@@H](C)C(=O)N[C@H](C(=O)N[C@@H](CCCCN)C(=O)N[C@@H](CCCCN)C(=O)N[C@@H](Cc1ccc(O)cc1)C(=O)N[C@@H](CC(C)C)C(=O)N[C@@H](C)C(=O)N[C@@H](C)C(=O)N[C@H](C(=O)N[C@@H](CC(C)C)C(=O)NCC(=O)N[C@@H](CCCCN)C(=O)N[C@@H](CCCNC(=N)N)C(=O)N[C@@H](Cc1ccc(O)cc1)C(=O)N[C@@H](CCCCN)C(=O)N[C@@H](CCC(N)=O)C(=O)N[C@@H](CCCNC(=N)N)C(=O)N[C@H](C(=O)N[C@@H](CCCCN)C(=O)N[C@@H](CC(N)=O)C(=O)N[C@@H](CCCCN)C(N)=O)C(C)C)C(C)C)C(C)C)[C@H](C)O | 7.3 | 119 | – |
| CC[C@H](C)[C@H](NC(=O)CNC(=O)[C@H](CC(=O)O)NC(=O)[C@H](CO)NC(=O)[C@@H](N)Cc1cncn1C)C(=O)N[C@@H](Cc1ccccc1)C(=O)N[C@H](C(=O)N[C@@H](CC(=O)O)C(=O)N[C@@H](CO)C(=O)N[C@@H](Cc1ccc(O)cc1)C(=O)N[C@@H](CO)C(=O)N[C@@H](CCCN=C(N)N)C(=O)N[C@@H](Cc1ccc(O)cc1)C(=O)N[C@@H](CCCN=C(N)N)C(=O)N[C@@H](CCCCN)C(=O)N[C@@H](CCC(N)=O)C(=O)N[C@@H](CCSC)C(=O)N[C@@H](C)C(=O)N[C@H](C(=O)N[C@@H](CCCCN)C(=O)N[C@@H](CCCCN)C(=O)N[C@@H](Cc1ccc(O)cc1)C(=O)N[C@@H](CC(C)C)C(=O)N[C@@H](C)C(=O)N[C@@H](C)C(=O)N[C@H](C(=O)N[C@@H](CC(C)C)C(=O)NCC(=O)N[C@@H](CCCCN)C(=O)N[C@@H](CCCN=C(N)N)C(=O)N[C@@H](Cc1ccc(O)cc1)C(=O)N[C@@H](CCCCN)C(=O)N[C@@H](CCC(N)=O)C(=O)N[C@@H](CCCN=C(N)N)C(=O)N[C@H](C(=O)N[C@@H](CCCCN)C(=O)N[C@@H](CC(N)=O)C(=O)N[C@@H](CCCCN)C(N)=O)C(C)C)C(C)C)C(C)C)[C@@H](C)O | 2.4 | 7.5 | – |
| CC[C@H](C)[C@H](NC(=O)CNC(=O)[C@H](CC(=O)O)NC(=O)[C@H](CO)NC(=O)[C@@H](N)Cc1cnc[nH]1)C(=O)N[C@@H](Cc1ccccc1)C(=O)N[C@H](C(=O)N[C@@H](CC(=O)O)C(=O)N[C@@H](CO)C(=O)N[C@@H](Cc1ccc(O)cc1)C(=O)N[C@@H](CO)C(=O)N[C@@H](CCCNC(=N)N)C(=O)N[C@@H](Cc1ccc(O)cc1)C(=O)N[C@@H](CCCNC(=N)N)C(=O)N[C@@H](CCCCN)C(=O)N[C@@H](CCC(N)=O)C(=O)N[C@@H](CCSC)C(=O)N[C@@H](C)C(=O)N[C@H](C(=O)N[C@@H](CCCCN)C(=O)N[C@@H](CCCCN)C(=O)N[C@@H](Cc1ccc(O)cc1)C(=O)N[C@@H](CC(C)C)C(=O)N[C@@H](C)C(=O)N[C@@H](C)C(=O)N[C@H](C(=O)N[C@@H](CC(C)C)C(=O)NCC(=O)N[C@@H](CCCCN)C(=O)N[C@@H](CCCNC(=N)N)C(=O)N[C@@H](Cc1ccc(O)cc1)C(=O)N[C@@H](CCCCN)C(=O)N[C@@H](CCC(N)=O)C(=O)N[C@@H](CCCNC(=N)N)C(=O)N[C@H](C(=O)N[C@@H](CCCCN)C(=O)N[C@@H](CC(N)=O)C(=O)N[C@@H](CCCCN)C(N)=O)C(C)C)C(C)C)C(C)C)[C@@H](C)O | – | – | 100 |
| CC[C@H](C)[C@H](NC(=O)CNC(=O)[C@H](CC(=O)O)NC(=O)[C@H](CO)NC(=O)[C@@H](N)Cc1cn(C)cn1)C(=O)N[C@@H](Cc1ccccc1)C(=O)N[C@H](C(=O)N[C@@H](CC(=O)O)C(=O)N[C@@H](CO)C(=O)N[C@@H](Cc1ccc(O)cc1)C(=O)N[C@@H](CO)C(=O)N[C@@H](CCCNC(=N)N)C(=O)N[C@@H](Cc1ccc(O)cc1)C(=O)N[C@@H](CCCNC(=N)N)C(=O)N[C@@H](CCCCN)C(=O)N[C@@H](CCC(N)=O)C(=O)N[C@@H](CCSC)C(=O)N[C@@H](C)C(=O)N[C@H](C(=O)N[C@@H](CCCCN)C(=O)N[C@@H](CCCCN)C(=O)N[C@@H](Cc1ccc(O)cc1)C(=O)N[C@@H](CC(C)C)C(=O)N[C@@H](C)C(=O)N[C@@H](C)C(=O)N[C@H](C(=O)N[C@@H](CC(C)C)C(=O)NCC(=O)N[C@@H](CCCCN)C(=O)N[C@@H](CCCNC(=N)N)C(=O)N[C@@H](Cc1ccc(O)cc1)C(=O)N[C@@H](CCCCN)C(=O)N[C@@H](CCC(N)=O)C(=O)N[C@@H](CCCNC(=N)N)C(=O)N[C@H](C(=O)N[C@@H](CCCCN)C(=O)N[C@@H](CC(N)=O)C(=O)N[C@@H](CCCCN)C(N)=O)C(C)C)C(C)C)C(C)C)[C@@H](C)O | – | – | 18.2 |

Further lines, results first:

| EC50 [1] [nM] | IC50 [2] [nM] | Emax [3] [%] | SMILES |
| --- | --- | --- | --- |
| 11 | 49.3 | – | CC[C@H](C)[C@H](NC(=O)CNC(=O)[C@H](CC(=O)O)NC(=O)[C@H](CO)NC(=O)[C@H](C)N)C(=O)N[C@@H](Cc1ccccc1)C(=O)N[C@H](C(=O)N[C@@H](CC(=O)O)C(=O)N[C@@H](CO)C(=O)N[C@@H](Cc1ccc(O)cc1)C(=O)N[C@@H](CO)C(=O)N[C@@H](CCCN=C(N)N)C(=O)N[C@@H](Cc1ccc(O)cc1)C(=O)N[C@@H](CCCN=C(N)N)C(=O)N[C@@H](CCCCN)C(=O)N[C@@H](CCC(N)=O)C(=O)N[C@@H](CCSC)C(=O)N[C@@H](C)C(=O)N[C@H](C(=O)N[C@@H](CCCCN)C(=O)N[C@@H](CCCCN)C(=O)N[C@@H](Cc1ccc(O)cc1)C(=O)N[C@@H](CC(C)C)C(=O)N[C@@H](C)C(=O)N[C@@H](C)C(=O)N[C@H](C(=O)N[C@@H](CC(C)C)C(=O)NCC(=O)N[C@@H](CCCCN)C(=O)N[C@@H](CCCN=C(N)N)C(=O)N[C@@H](Cc1ccc(O)cc1)C(=O)N[C@@H](CCCCN)C(=O)N[C@@H](CCC(N)=O)C(=O)N[C@@H](CCCN=C(N)N)C(=O)N[C@H](C(=O)N[C@@H](CCCCN)C(=O)N[C@@H](CC(N)=O)C(=O)N[C@@H](CCCCN)C(N)=O)C(C)C)C(C)C)C(C)C)[C@@H](C)O (H-ASDGIFTDSYSRYRKQMAVKKYLAAVLGKRYKQRVKNK-NH2) |
| 37.6 | 11.3 | – | CC[C@H](C)[C@H](NC(=O)CNC(=O)[C@H](CC(=O)O)NC(=O)[C@H](CO)NC(=O)[C@@H](N)Cc1cn(C)cn1)C(=O)N[C@@H](Cc1ccccc1)C(=O)N[C@H](C(=O)N[C@@H](CC(=O)O)C(=O)N[C@@H](CO)C(=O)N[C@@H](Cc1ccc(O)cc1)C(=O)N[C@@H](CO)C(=O)N[C@@H](CCCN=C(N)N)C(=O)N[C@@H](Cc1ccc(O)cc1)C(=O)N[C@@H](CCCN=C(N)N)C(=O)N[C@@H](CCCCN)C(=O)N[C@@H](CCC(N)=O)C(=O)N[C@@H](CCSC)C(=O)N[C@@H](C)C(=O)N[C@H](C(=O)N[C@@H](CCCCN)C(=O)N[C@@H](CCCCN)C(=O)N[C@@H](Cc1ccc(O)cc1)C(=O)N[C@@H](CC(C)C)C(=O)N[C@@H](C)C(=O)N[C@@H](C)C(=O)N[C@H](C(=O)N[C@@H](CC(C)C)C(=O)NCC(=O)N[C@@H](CCCCN)C(=O)N[C@@H](CCCN=C(N)N)C(=O)N[C@@H](Cc1ccc(O)cc1)C(=O)N[C@@H](CCCCN)C(=O)N[C@@H](CCC(N)=O)C(=O)N[C@@H](CCCN=C(N)N)C(=O)N[C@H](C(=O)N[C@@H](CCCCN)C(=O)N[C@@H](CC(N)=O)C(=O)N[C@@H](CCCCN)C(N)=O)C(C)C)C(C)C)C(C)C)[C@@H](C)O |
| 389 | 21.6 | – | CC[C@H](C)[C@H](NC(=O)CNC(=O)[C@H](CC(=O)O)NC(=O)[C@H](CO)NC(=O)[C@@H](N)Cc1cn(C)cn1)C(=O)N[C@@H](Cc1ccccc1)C(=O)N[C@H](C(=O)N[C@@H](CC(=O)O)C(=O)N[C@@H](CO)C(=O)N[C@@H](Cc1ccc(O)cc1)C(=O)N[C@@H](CO)C(=O)N[C@@H](CCCN=C(N)N)C(=O)N[C@@H](Cc1ccc(O)cc1)C(=O)N[C@@H](CCCN=C(N)N)C(=O)N[C@@H](CCCCN)C(=O)N[C@@H](CCC(N)=O)C(=O)N[C@@H](CCSC)C(=O)N[C@@H](C)C(=O)N[C@H](C(=O)N[C@@H](CCCCN)C(=O)N[C@@H](CCCCN)C(=O)N[C@@H](Cc1ccc(O)cc1)C(=O)N[C@@H](CC(C)C)C(=O)N[C@@H](C)C(=O)N[C@@H](C)C(=O)N[C@H](C(=O)N[C@@H](CC(C)C)C(N)=O)C(C)C)C(C)C)[C@@H](C)O |
| – | – | 31.9 | CC[C@H](C)[C@H](NC(=O)CNC(=O)[C@H](CC(=O)O)NC(=O)[C@H](CO)NC(=O)[C@@H](N)Cc1cn(C)cn1)C(=O)N[C@@H](Cc1ccccc1)C(=O)N[C@H](C(=O)N[C@@H](CC(=O)O)C(=O)N[C@@H](CO)C(=O)N[C@@H](Cc1ccc(O)cc1)C(=O)N[C@@H](CO)C(=O)N[C@@H](CCCNC(=N)N)C(=O)N[C@@H](Cc1ccc(O)cc1)C(=O)N[C@@H](CCCNC(=N)N)C(=O)N[C@@H](CCCCN)C(=O)N[C@@H](CCC(N)=O)C(=O)N[C@@H](CCSC)C(=O)N[C@@H](C)C(=O)N[C@H](C(=O)N[C@@H](CCCCN)C(=O)N[C@@H](CCCCN)C(=O)N[C@@H](Cc1ccc(O)cc1)C(=O)N[C@@H](CC(C)C)C(=O)N[C@@H](C)C(=O)N[C@@H](C)C(=O)N[C@H](C(=O)N[C@@H](CC(C)C)C(N)=O)C(C)C)C(C)C)[C@@H](C)O |
